# Source: PubChem
# Cneo AK release = Cryptococcus neoformans lysis via adenylate kinase release. C. neoformans lysis, adenylate kinase release luminescence, 4 h; normalised: neutral wells 0, clomiphene wells 100. lysis activity, % at 15 µM. hit rate 0.2% among 360,000. AID 651654;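 active = mean lysis activity across replicates of at least 80%, whatever share of replicates individually reach that level; inactive = mean lysis activity below 80%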
#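 Material: C. neoformans cells | Amount: Yeast cell density of 5 × 10^6 cells/mL | Medium: Fresh YPD growth medium | Dosing: Single dose | Times: Static 4 h at 37 °C with compound, 1 h detection | Detection: AK luminescence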
# CFTR F508del cor = correctors of CFTR F508del function in bronchial epithelial cells; CFBE cells, YFP halide quenching; stimulated with forskolin plus potentiator P3; % fluorescence drop versus neutral controls; activity (quench increase), % at 7.58 µM; hit rate 0.36% among 350,000;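 active = mean added fluorescence quench of at least 8% versus neutral control, with both replicates also reaching 8%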;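 note: cells transiently co-express mutant CFTR-F508del with the halide-sensitive YFP; corrector assay measuring rescue of mutant channel to the surface after 24 h compound exposure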
# Env fusion inh = blocks HIV Env-driven cell-cell fusion. HeLa-JRFL Env/CEM21 cell fusion, luciferase. inhibition, % at 12.3 µM. hit rate 1.1% among 360,000. AID 651610;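 active = mean replicate inhibition score of at least 50 and every replicate individually at or above 50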
# miR-122 sensor = inhibitors of miR-122 in Huh7 cells; Huh7 miR-122 Renilla luciferase sensor, 48 h; neutral wells = 0, positive control = 100; activation (reporter increase), % at 12.5 µM; hit rate 0.3% among 340,000;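 active = mean replicate activation score at least 90 and every replicate individually at or above 90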;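 note: higher luciferase means less miR-122 activity so hits act as miR-122 inhibitors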
# rRNA inh HTS = inhibits bacterial ribosomal RNA function over humanized ribosomes; GFP signal change (wild-type ribosome), % (concentration not given with the values); AID 720706; hit rate 1.6% among 350,000; E. coli WT GFP vs humanized-ribosome RFP mutants, fluorescence, 24 h; stronger effect = lower value; DMSO median 0, no signal -100;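 active = significant combined selectivity score with lowered wild-type GFP, culture density cut under 30%, mutant RFP and density less affected; inactive = any of these conditions unmet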
# GSIS activator = primary screen for activators of insulin secretion dependent on glucose, INS-1E cells, GLuc reporter luminescence; INS-1E GLuc reporter insulin secretion, 2-3 h; activation, % at 16.6 µM; hit rate 0.61% among 370,000; AID 743287;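 active = lowest replicate activation of at least 40%, so every replicate reaches that level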
# Hits are given with their value; 0 = inactive; - = no result given; [ ] = remark or other dose. Rows were chosen to be rich in hits. Some 3.1% of all compounds tested hit in one or more screens of this group.
SMILES,Cneo AK release,CFTR F508del cor,Env fusion inh,miR-122 sensor,rRNA inh HTS,GSIS activator
C(/C=C/c1ccccn1)=C\c1ccccc1,-,0,0,-,0,0
C[C@H](CO)N1C[C@H](C)[C@H](CN(C)Cc2cccc(O)c2)OCc2cn(nn2)CCCC1=O,-,0,-,0,0,0
Nc1nc(Nc2cccc(Cl)c2)nc(NCc2ccco2)c1[N+](=O)[O-],-,0,76,-,0,0
COc1cccc(-n2c(-c3ccccc3)c[nH]c2=S)c1,0,0,0,0,0,0
Cc1ccc(S(=O)(=O)N2CCOCC2)cc1NC(=O)COC(=O)c1cccc(Cl)c1Cl,0,0,-,-,-32,0
CC(C)COc1ccc(C(=O)NC(Cc2c[nH]c3ccccc23)C(=O)NN)cc1 (stereo not given),-,-,0,-,-35,0
Cc1cc(Br)c2c(c1)C1(OCCO1)C(=O)N2,0,0,0,-,0,41
C[C@@H]1CN(C)C(=O)c2cccnc2O[C@@H]1CN(C)C,-,-,-,-,0,0
COc1ccc(NC(=O)Nc2ccc3c(c2)C(=O)N([C@@H](C)CO)C[C@H](C)[C@H](CN(C)S(=O)(=O)c2ccc(Cl)cc2)O3)cc1,0,0,65.9[16.7 µM],0,0,0
COc1ccc(NC(=O)N(C)C[C@@H]2Oc3ccc(NS(=O)(=O)c4c(C)noc4C)cc3C(=O)N([C@H](C)CO)C[C@@H]2C)cc1,0,0,-,0,0,0
Cc1ccc(C2(c3ccccc3)NC(=O)N(CC(=O)NC3(C#N)CCCC3)C2=O)cc1C (stereo not given),0,0,0,-,-28,0
C[C@@H]1CN([C@H](C)CO)S(=O)(=O)c2ccc(-c3ccncc3)cc2O[C@@H]1CN(C)Cc1ccc(Oc2ccccc2)cc1,0,0,59[16.7 µM],0,0,0
CCN(CC(=O)Nc1ccc(OC)cc1)CC(=O)Nc1ccc(Br)cc1F,-,0,0,-,0,0
C[C@H]1CN([C@@H](C)CO)C(=O)c2cc(NC(=O)CCC(F)(F)F)ccc2O[C@@H]1CN(C)Cc1ccc(Cl)c(Cl)c1,0,0,0,0,0,0
O=C(N/N=C/c1c[nH]c2ccccc12)c1cc(-c2ccccc2)n[nH]1,0,0,0,0,-34.4,0
O=C(COc1ccccc1)N1CCN(c2nnc(-c3ccccc3)c3ccccc23)CC1,0,-,0,0,-,-
CN1CCN(C(=O)C[C@@H]2CC[C@H]3[C@@H](COC[C@H](O)CN3C(=O)Cc3ccccc3)O2)CC1,94,0,0,0,0,0
N#Cc1ccc(-c2cccc(-c3nc(C(=O)O)cc4c3[C@@H](CCO)N(CC3CCOCC3)C4)c2)cc1,-,-,-,-,0,0
COc1cc(C(=O)NC(=S)Nc2ccccc2N2CCOCC2)cc(OC)c1OC,80,0,0,-,0,0
N=c1c2c(n(Cc3ccc(Cl)cc3)c3c1CCC3)CCC2,0,0,-,0,-52.5,0
CCCCNc1c(-c2ccc(SC(C)CC)c(OC)c2)nc2ccc(C)cn12 (stereo not given),0,8.3,0,0,0,0
C[C@@H]1CN([C@@H](C)CO)C(=O)c2cccc(NC(=O)c3ccc(-c4nccs4)cc3)c2O[C@@H]1CN(C)Cc1ccc(C(=O)Nc2ccccc2N)cc1,0,0,0,213[16.7 µM],0,0
Cc1ccc(S(=O)(=O)Nc2ccc3c(c2)CC(=O)N([C@H](C)CO)C[C@H](C)[C@H](CN(C)S(=O)(=O)c2ccccc2)O3)cc1,0,0,80[16.7 µM],0,0,0
CCc1ccc(S(=O)(=O)Nc2ccc(-c3nc4cccnc4s3)cc2)s1,0,0,0,0,0,-
COc1ccc(-c2ccc(SCC(=O)NC3CCCC3)nn2)cc1OC,0,0,0,0,0,80
SMILES,Cneo AK release,CFTR F508del cor,Env fusion inh,miR-122 sensor,rRNA inh HTS,GSIS activator
C[C@H](CO)N1C[C@H](C)[C@@H](CN(C)CC2CC2)Oc2c(NC(=O)c3ccc(-c4nccs4)cc3)cccc2C1=O,0,0,0,0,0,0
COc1cc(/C=C2\SC(=S)N(CC(=O)O)C2=O)ccc1OS(=O)(=O)c1ccc(C)cc1,0,0,0,0,-18,0
O=C(O)CCSc1nc2ccccc2s1,0,-,77.6,0,-,0
NC(=O)/C=C/C(=O)Nc1ccc(Cl)cc1,-,0,0,-,0,0
C=CCN(C(=O)c1csnn1)C(C(=O)NC1CCCCC1)c1ccc(Cl)cc1 (stereo not given),0,0,0,0,0,0
CCNC(=O)C[C@H]1C=C[C@H](NC(=O)C2CC2)[C@H](CO)O1,0,0,0,-,0,0
Cc1ccc(-c2ccc3c(c2)O[C@H](CN(C)C(=O)Nc2ccc(F)cc2)[C@H](C)CN([C@H](C)CO)S3(=O)=O)cc1,0,0,0,0,0,0
CC(=O)Nc1ccc(S(=O)(=O)N2c3ccc(F)cc3CCC2C)cc1 (stereo not given),0,0,0,0,0,0
COc1ccccc1CCn1cnc(-c2ccc(F)cc2)c1CC(C)C,-,0,0,-,0,120
COc1ccc(Nc2nc(C(=O)NCc3ccco3)cs2)cc1,0,0,0,0,-44.4,-
C[C@H](CO)N1C[C@H](C)[C@H](CN(C)S(=O)(=O)c2ccccc2)Oc2ccc(NC(=O)Cc3ccccc3)cc2CC1=O,0,0,92[16.7 µM],0,0,0
C[C@H]1CCCCO[C@@H](CN(C)Cc2ccccc2)[C@@H](C)CN([C@@H](C)CO)C(=O)c2cc(NC(=O)Nc3ccc4c(c3)OCO4)ccc2O1,0,0,57[16.7 µM],0,0,0
CC1(C)Cc2c(c(-c3ccco3)nc3sc4c(NCCN5CCOCC5)ncnc4c23)CO1,-,9.7,0,-,0,0
Cc1cc(C)c(C#N)c(SCC(=O)c2ccccc2)n1,-,0,0,-,0,0
c1ccc(CN2CCN(C(c3ccccc3)c3ccccc3)CC2)cc1,0,0,0,0,-24,0
O=C(O)CSc1nc2sc3c(c2c(=O)n1-c1ccccc1)CCC3,0,0,0,0,0,0
C[C@H]1CN([C@@H](C)CO)C(=O)c2cc(NC(=O)Nc3ccccc3)ccc2O[C@H]1CN(C)C(=O)Nc1ccc(C(F)(F)F)cc1,0,0,0,0,0,0
Cc1noc(C)c1NC(=O)N(C)C[C@@H]1Oc2ccc(NC(=O)C3CCCCC3)cc2C(=O)N([C@H](C)CO)C[C@H]1C,0,0,0,0,0,0
O=C(NC1CCCC1)C(c1ccncc1)N(Cc1ccccc1)C(=O)c1ccc(-c2ccccc2)[nH]1 (stereo not given),-,-,0,-,-,0
COc1cccc(S(=O)(=O)N2C[C@@H](O)COC[C@@H]3O[C@@H](CC(=O)NCCCN4CCOCC4)CC[C@H]32)c1,0,0,0,0,0,0
CO[C@H]1CN(C)C(=O)c2cc(NC(=O)C3CCCCC3)ccc2OC[C@@H](C)N(Cc2nccs2)C[C@H]1C,0,0,0,-,0,0
COc1ccc([C@@H]2[C@@H]3C(=O)N(C(C)(C)C)C(=O)[C@@H]3[C@]3(C)C(=O)N(c4cccc(Cl)c4)C(=O)N23)cc1,0,0,61,0,-,0
CC(=O)N1C[C@@H]2C(c3ccc(Br)cc3)[C@H](C1)N2CC(F)(F)F (stereo not given in full),-,-,-,-,0,0
O=C1[C@H](Cc2ccccc2)NCC=CC[C@H](c2ccc(Cl)cc2)N1Cc1ccc(Cl)cc1,0,0,110.3,0,0,0
